Results as given in PMC4828974 (Cancer research, 2015).

What was measured:
CYFIP1 [1] = target: CYFIP1 (Homo sapiens, UniProt Q7L576); test: Avidin-biotin pull down with biotinylated stapled peptides, western blot; type: binding; details: 2.5 µM versus 10 µM biotinylated peptide, MDA-MB-231 cells
Outline: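 MDA-MB-231 cells exposed to biotin-labelled stapled test peptides at 2.5 or 10 µM, with biotinylated scrambled peptides as controls. Lysates incubated overnight at 4 °C with immobilised avidin resin. Pulled-down material resolved by SDS-PAGE and western blotted for CYFIP1.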

WASF3-CYFIP1 complex = WASF3-CYFIP1 complex (Homo sapiens, UniProt Q7L576); test: Immunoprecipitation of WASF3, western blot for CYFIP1; type: cell-based; details: MDA-MB-231 cells treated with peptide, IP of WASF3
Sequence of WASF3-CYFIP1 complex (Q7L576 whole entry): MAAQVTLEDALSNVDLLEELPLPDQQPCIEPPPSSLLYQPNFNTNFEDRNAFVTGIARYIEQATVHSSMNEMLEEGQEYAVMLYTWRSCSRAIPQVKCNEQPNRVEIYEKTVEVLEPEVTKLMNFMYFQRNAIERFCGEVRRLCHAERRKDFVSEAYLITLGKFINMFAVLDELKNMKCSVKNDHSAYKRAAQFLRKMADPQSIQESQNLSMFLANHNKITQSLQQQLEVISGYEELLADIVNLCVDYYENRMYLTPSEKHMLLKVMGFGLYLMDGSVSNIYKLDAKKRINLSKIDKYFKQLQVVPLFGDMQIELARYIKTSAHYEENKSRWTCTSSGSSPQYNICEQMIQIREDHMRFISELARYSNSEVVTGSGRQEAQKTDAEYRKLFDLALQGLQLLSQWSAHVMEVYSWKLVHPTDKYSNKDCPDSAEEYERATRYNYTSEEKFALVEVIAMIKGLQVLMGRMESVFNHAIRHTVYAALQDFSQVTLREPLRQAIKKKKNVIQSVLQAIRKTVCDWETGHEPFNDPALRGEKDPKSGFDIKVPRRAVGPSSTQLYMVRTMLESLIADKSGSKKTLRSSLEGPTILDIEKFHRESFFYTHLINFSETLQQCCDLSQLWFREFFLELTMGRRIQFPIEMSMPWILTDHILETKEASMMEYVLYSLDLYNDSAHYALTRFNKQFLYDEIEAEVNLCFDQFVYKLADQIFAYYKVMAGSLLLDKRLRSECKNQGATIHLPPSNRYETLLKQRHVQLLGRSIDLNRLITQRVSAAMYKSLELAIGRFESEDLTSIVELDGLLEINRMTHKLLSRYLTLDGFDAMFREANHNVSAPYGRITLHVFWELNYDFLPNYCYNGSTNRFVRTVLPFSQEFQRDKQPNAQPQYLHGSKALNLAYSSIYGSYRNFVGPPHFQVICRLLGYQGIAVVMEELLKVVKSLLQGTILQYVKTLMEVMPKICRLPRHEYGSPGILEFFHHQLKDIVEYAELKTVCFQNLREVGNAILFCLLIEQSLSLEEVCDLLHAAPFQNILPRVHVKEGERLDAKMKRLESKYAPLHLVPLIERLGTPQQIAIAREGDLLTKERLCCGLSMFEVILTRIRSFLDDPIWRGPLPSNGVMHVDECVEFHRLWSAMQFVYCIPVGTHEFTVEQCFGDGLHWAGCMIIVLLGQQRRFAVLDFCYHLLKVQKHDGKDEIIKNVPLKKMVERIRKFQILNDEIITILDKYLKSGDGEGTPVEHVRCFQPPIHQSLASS
Sequence of WASF3-CYFIP1 complex (Q9Y2A7 whole entry partner): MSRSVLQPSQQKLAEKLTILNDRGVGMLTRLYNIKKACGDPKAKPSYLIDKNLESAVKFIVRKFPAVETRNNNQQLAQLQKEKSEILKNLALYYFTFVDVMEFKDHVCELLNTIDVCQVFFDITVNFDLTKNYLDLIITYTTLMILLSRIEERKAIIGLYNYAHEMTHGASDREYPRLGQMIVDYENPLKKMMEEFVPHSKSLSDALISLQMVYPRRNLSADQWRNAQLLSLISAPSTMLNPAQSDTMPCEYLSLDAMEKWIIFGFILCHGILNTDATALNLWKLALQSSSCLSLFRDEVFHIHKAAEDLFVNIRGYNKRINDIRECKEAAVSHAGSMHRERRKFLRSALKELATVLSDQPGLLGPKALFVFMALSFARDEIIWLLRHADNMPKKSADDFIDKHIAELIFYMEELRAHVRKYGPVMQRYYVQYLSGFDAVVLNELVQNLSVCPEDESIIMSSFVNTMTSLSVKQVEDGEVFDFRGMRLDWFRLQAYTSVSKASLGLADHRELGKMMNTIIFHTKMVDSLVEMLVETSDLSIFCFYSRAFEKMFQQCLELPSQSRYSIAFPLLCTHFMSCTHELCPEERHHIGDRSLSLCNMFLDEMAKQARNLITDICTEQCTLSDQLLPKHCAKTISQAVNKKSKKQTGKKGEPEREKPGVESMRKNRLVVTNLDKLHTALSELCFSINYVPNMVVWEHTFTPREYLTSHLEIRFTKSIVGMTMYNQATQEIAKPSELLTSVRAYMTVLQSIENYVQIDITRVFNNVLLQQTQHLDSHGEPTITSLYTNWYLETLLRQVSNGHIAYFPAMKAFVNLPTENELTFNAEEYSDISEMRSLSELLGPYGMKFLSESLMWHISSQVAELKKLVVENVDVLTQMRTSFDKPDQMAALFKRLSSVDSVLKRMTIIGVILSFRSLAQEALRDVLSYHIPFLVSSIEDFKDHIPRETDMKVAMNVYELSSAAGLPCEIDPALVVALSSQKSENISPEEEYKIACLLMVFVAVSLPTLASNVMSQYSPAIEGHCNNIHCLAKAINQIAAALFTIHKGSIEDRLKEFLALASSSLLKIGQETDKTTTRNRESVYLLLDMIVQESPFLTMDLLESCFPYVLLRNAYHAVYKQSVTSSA

[2] = test system: breast or prostate cancer cells; test: MTS cell proliferation assay; type: cell-based; details: 10 µM, over 24 hours
[3] = test system: breast and prostate cell lines; test: Scratch wound; type: cell-based; details: scratch wound assay, compared with DMSO and scrambled peptide
[4] = test system: breast and prostate cancer cells; test: Transwell invasion assay; type: cell-based; details: for reduction of invasion potential: Transwell, 24 hours, 10 µM, compared with SCR peptides or DMSO; for dose dependence of suppression of cell invasion: high dose 10 µM versus low dose 2.5 µM
[5] = test system: WASF3 phosphorylation in MDA-MB-231 cells; test: WASF3 phosphorylation status; type: cell-based; details: for WASF3 phosphorylation levels: MDA-MB-231 cells in serum
Outline: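 MDA-MB-231 cells were treated with stapled peptides, the scrambled control peptide, or the HSP90 inhibitor 17-AAG for comparison. WASF3 was immunoprecipitated, with IgG IP as the negative control. Immunoblots were probed with the PY20 antibody for phosphorylation and with WASF3 antibody for total protein.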

WASF3 = WASF3 protein levels by western blot; type: cell-based; details: MDA-MB-231 cells cultured in serum
CYFIP1 [6] = test: CYFIP1 protein levels by western blot; type: cell-based; details: 24 hours treatment
KISS1 = KISS1 levels by western blot; type: cell-based; details: MDA-MB-231 cells, compared with scrambled peptides
[7] = target: Rac1/2 binding to the WASF3 complex (Homo sapiens, UniProt Q7L576); test: IP with WASF3 antibodies, western blot for Rac1/Rac2; type: cell-based; details: MDA-MB-231 cells
Sequence of Rac1/2 binding to the WASF3 complex (Q7L576 whole entry): as the sequence (Q7L576 whole entry) above
Sequence of Rac1/2 binding to the WASF3 complex (Q9Y2A7 whole entry partner): as the sequence (Q9Y2A7 whole entry partner) above
Outline: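 MDA-MB-231 cells were left untreated or treated with stapled test peptides or a scrambled control peptide. Lysates were immunoprecipitated with anti-WASF3 antibody, and the immunocomplex was western blotted for Rac1 and Rac2.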

[8] = test system: WASF3 phosphorylation in MDA-MB-231 cells; details: inactivation of HSP90; cited from earlier work

Sequence of CYFIP1 (Homo sapiens, UniProt Q7L576) (Q7L576 whole entry): as the sequence (Q7L576 whole entry) above

Row | concentration dependence of CYFIP1 pull down (CYFIP1 [1]) | CYFIP1 in the WASF3 immunocomplex (WASF3-CYFIP1 complex) | Rac2 in the WASF3 IP [7] | Compound | cell proliferation [2] | migration potential / cell motility [3] | reduction of invasion potential [4] | dose dependence of suppression of cell invasion [4] | suppression of WASF3 phosphorylation compared with 17-AAG ([5]; MDA-MB-231 cells) | WASF3 phosphorylation levels [5] | WASF3 protein levels (WASF3) | intracellular levels of WASF3 or CYFIP1 (CYFIP1 [6]) | KISS1 levels (KISS1) | WASF3 phosphoactivation [8]
1 | concentration-dependent | not present in the immunocomplex | could not be detected | LEK*TNS*LAKIIRQL (sidechain bridge or staple) [WAHM1] | no significant difference in cell proliferation | significant reduction in cell motility | 50–75% | dose-dependent effect | more efficient than the 17-AAG HSP90 inhibitor | dramatic decrease in WASF3 phosphorylation levels | without a reduction in WASF3 protein levels | did not affect intracellular levels of either WASF3 or CYFIP1 | increased KISS1 levels | 
2 |  |  |  | C=CCNC1=C2C[C@@H](C)C[C@H](OC)[C@H](O)[C@@H](C)/C=C(\C)[C@H](OC(N)=O)[C@@H](OC)/C=C\C=C(/C)C(=O)NC(=CC1=O)C2=O [17-AAG] |  |  |  |  |  |  |  |  |  | reduced WASF3 phosphoactivation
3 | concentration-dependent | not present in the immunocomplex |  | LEKKTN*TLA*IIRQL (sidechain bridge or staple) [WAHM2] | no significant difference in cell proliferation | significant reduction in cell motility | 50–75% | dose-dependent effect |  | dramatic decrease in WASF3 phosphorylation levels | without a reduction in WASF3 protein levels | did not affect intracellular levels of either WASF3 or CYFIP1 | increased KISS1 levels | 
4 |  |  | present | SRA*LLI*TKIQNELK (sidechain bridge or staple) [SCR1] |  |  |  |  |  |  |  |  |  | 
